Measurements as given in ChEMBL document CHEMBL4043300, “2 H-1,2,3-Triazole-Based Dipeptidyl Nitriles: Potent, Selective, and Trypanocidal Rhodesain Inhibitors by Structure-Based Design” (J Med Chem, 2018).
Converted amounts (≈) assume the structure as drawn.

Key:
[1] = Octanol-water intrinsic distribution co-efficient, log D of the compound at 100 uM at pH 7.4 after 16 to 22 hrs by CAMDIS assay; format: physicochemical
Procedure, shortened: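 Octanol/aqueous buffer (pH 7.4) intrinsic distribution coefficient measured in the CAMDIS carrier-mediated distribution system.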

Procathepsin L = Procathepsin L (Homo sapiens, UniProt P07711); assay: Inhibition of human CatL using Cbz-Phe-Arg-AMC as substrate measured over 30 mins by fluorimetric method
Procedure, shortened: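 Human cathepsin L in a fluorimetric assay in 50 mM Tris pH 6.5, 5 mM EDTA, 200 mM NaCl, 0.005% Brij35 at 25 °C. Ki was calculated from IC50 by Cheng-Prusoff. Value is the average of two measurements, each in duplicate.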

[2] = system: Trypanosoma brucei rhodesiense; assay: Antitrypanosomal activity against bloodstream form of Trypanosoma brucei rhodesiense STIB 900 assessed as parasite growth inhibition after 72 hrs by Alamar blue assay; format: functional; details: STIB 900, 72 h
Procedure, shortened: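 Standard 72 h growth-inhibition assay with STIB 900 bloodstream trypomastigotes and Alamar Blue read-out. Value is the mean of at least 2 measurements.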

[3] = Selectivity index, ratio of IC50 for rat L6 cells to IC50 for bloodstream form of Trypanosoma brucei rhodesiense STIB 900; format: toxicity; details: read-out: Ratio IC50
Procedure, shortened: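 Ratio of L-6 rat skeletal myoblast IC50 to T. b. rhodesiense STIB 900 bloodstream trypomastigote IC50, both from Alamar Blue growth-inhibition assays. Each IC50 is the mean of at least 2 measurements.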

[4] = Selectivity index, ratio of Ki for human CatL to Ki for Trypanosoma brucei rhodesiense rhodesain
Procedure, shortened: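 Ki(hCatL)/Ki(RD). Fluorimetric assays at 25 °C: RD in 50 mM sodium acetate pH 5.5; hCatL in 50 mM Tris pH 6.5; both buffers with 5 mM EDTA, 200 mM NaCl, 0.005% Brij35. Ki derived from IC50 by Cheng-Prusoff. Each value is the mean of two measurements, each done in duplicate.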

L6 = assay: Cytotoxicity against rat L6 cells after 72 hrs by Alamar blue assay; format: cell-based; details: L6, 72 h
Procedure, shortened: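 Rat skeletal myoblast L6 cells in an Alamar Blue growth-inhibition assay. Value is the mean of at least 2 measurements.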

[5] = Solubility of the compound at pH 6.5 by LYSA; format: physicochemical; details: buffer
Procedure, shortened: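 Lyophilization solubility assay at pH 6.5.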

Rhodesain = Rhodesain (Trypanosoma brucei rhodesiense, UniProt Q95PM0); assay: Inhibition of Trypanosoma brucei rhodesiense rhodesain using Cbz-Phe-Arg-AMC as substrate by fluorimetric method
Procedure, shortened: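 Fluorescence-based assay run at 25 °C in 50 mM sodium acetate pH 5.5 with 5 mM EDTA, 200 mM NaCl and 0.005% Brij35. IC50 values were converted to Ki with the Cheng-Prusoff equation. Values are the average of two measurements, each done in duplicate.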

[6] = system: Trypanosoma brucei rhodesiense; assay: Antitrypanosomal activity against bloodstream form of Trypanosoma brucei rhodesiense STIB 900 infected in NMRI mouse assessed as reduction of parasitemia at 50 mg/kg, po administered for 3 consecutive days starting 1 day post infection measured at 24 hrs post last dose relative to control; format: functional; design: scale not given: the % may be the effect or the level left
Procedure, shortened: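 Female mice infected with STIB900 were dosed orally at 50 mg/kg/day on three consecutive days, starting 1 day post-infection. Compound was in 100% DMSO diluted 10-fold in distilled water, given at 0.1 mL/10 g. Tail-blood parasitaemia was measured 24 h after the last dose versus 4 untreated infected controls. Values are means of 2 mice.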

Rhodesain, sequence (Q95PM0 whole entry): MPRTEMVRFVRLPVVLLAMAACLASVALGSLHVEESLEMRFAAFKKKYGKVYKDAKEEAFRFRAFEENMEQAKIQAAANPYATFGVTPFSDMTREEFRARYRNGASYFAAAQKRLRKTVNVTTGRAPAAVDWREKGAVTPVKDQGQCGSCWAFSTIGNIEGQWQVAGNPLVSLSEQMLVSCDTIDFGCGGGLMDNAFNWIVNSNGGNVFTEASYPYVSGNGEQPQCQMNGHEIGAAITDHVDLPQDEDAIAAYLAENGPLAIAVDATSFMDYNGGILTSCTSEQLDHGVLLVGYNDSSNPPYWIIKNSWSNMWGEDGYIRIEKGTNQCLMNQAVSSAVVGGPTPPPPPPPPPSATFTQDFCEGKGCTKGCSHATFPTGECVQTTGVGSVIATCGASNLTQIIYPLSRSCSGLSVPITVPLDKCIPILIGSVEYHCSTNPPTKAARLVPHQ
Procathepsin L, sequence (P07711 whole entry): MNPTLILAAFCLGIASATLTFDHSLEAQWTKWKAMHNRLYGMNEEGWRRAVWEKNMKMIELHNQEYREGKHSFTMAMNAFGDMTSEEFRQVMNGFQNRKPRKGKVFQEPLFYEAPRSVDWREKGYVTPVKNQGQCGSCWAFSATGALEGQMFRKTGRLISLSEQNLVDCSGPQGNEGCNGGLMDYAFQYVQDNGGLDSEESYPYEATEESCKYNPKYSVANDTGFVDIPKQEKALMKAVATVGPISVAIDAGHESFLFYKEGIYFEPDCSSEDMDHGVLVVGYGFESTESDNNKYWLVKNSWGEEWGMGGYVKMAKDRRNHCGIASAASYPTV

Compound	logD at 100 µM [1]	Ki (Procathepsin L)	IC50 [2]	selectivity ratio [3]	Ratio Ki [4]	IC50 (L6)	solubility [5]	Ki (Rhodesain)	Activity [6]
N#CC1(NC(=O)[C@H](Cc2ccc(OC(F)(F)F)c(Cl)c2)NC(=O)c2cnn(C3CC(F)(F)C3)n2)CC1	3.89	76 nM	9 nM	5560	1.5	50000 nM	2.2 µg/mL (≈ 4.13 µM)	41 nM	–
N#CC1(NC(=O)[C@H](Cc2ccccc2C(F)(F)F)NC(=O)c2cnn(-c3ccc(F)cc3)n2)CC1	–	–	–	–	18 to 507	–	–	7.4 to 597 nM	–
N=C(N)c1ccc(OCCCCCOc2ccc(C(=N)N)cc2)cc1 [PENTAMIDINE]	–	–	9 nM	–	–	–	–	–	–
N#CC1(NC(=O)[C@H](Cc2ccc(Cl)c(Cl)c2)NC(=O)c2cnn(C3CCOCC3)n2)CC1	–	93 nM	23 nM	–	23	> 100000 nM	–	4 nM	–
CSc1ccc(OCc2ncc([N+](=O)[O-])n2C)cc1 [FEXINIDAZOLE]	–	–	1710 to 2930 nM	–	–	–	–	–	–
CC1CS(=O)(=O)CCN1/N=C/c1ccc([N+](=O)[O-])o1 (stereo unspecified) [NIFURTIMOX]	–	–	1440 nM	–	–	–	–	–	–
N#CC1(NC(=O)[C@H](Cc2ccc(OC(F)(F)F)c(Cl)c2)NC(=O)c2cnn(-c3ccncc3)n2)CC1	3.69	82 nM	0.6 nM	–	5	> 10000 nM	5.2 µg/mL (≈ 10 µM)	16 nM	43.3%
N#CC1(NC(=O)[C@H](Cc2ccc(Cl)cc2)NC(=O)c2cnn(-c3ccc(F)cc3)n2)CC1	3.97	1520 nM	6 nM	–	507	> 10000 nM	< 0.3 µg/mL	3 nM	–
N#CC1(NC(=O)[C@H](Cc2ccc(OC(F)(F)F)c(Cl)c2)NC(=O)c2cnn(C3CCCCC3)n2)CC1	–	82 nM	6 nM	5170	6.8	31000 nM	0.3 µg/mL (≈ 0.572 µM)	12 nM	–
N#CC1(NC(=O)[C@H](Cc2ccccc2)NC(=O)c2cnn(-c3ccc(F)cc3)n2)CC1	–	–	–	–	18 to 507	–	–	7.4 to 597 nM	–
N#CC1(NC(=O)[C@H](Cc2ccc(OC(F)(F)F)c(Cl)c2)NC(=O)c2cnn(C3CCOCC3)n2)CC1	3.33	112 nM	13 nM	–	6.2	> 100000 nM	90 µg/mL (≈ 171 µM)	18 nM	–
N#CC1(NC(=O)[C@H](Cc2ccc(OC(F)(F)F)c(Cl)c2)NC(=O)c2cnn(C3COC3)n2)CC1	2.58	25 nM	3 nM	32000	0.8	96000 nM	4 µg/mL (≈ 8.02 µM)	31 nM	43.1%
N#CC1(NC(=O)[C@H](Cc2ccc(OC(F)(F)F)c(Cl)c2)NC(=O)c2cnn(C3CCC3)n2)CC1	3.88	11 nM	1 nM	48000	1	48000 nM	11 µg/mL (≈ 22.1 µM)	11 nM	–
N#CC1(NC(=O)[C@H](Cc2ccc(OC(F)(F)F)c(Cl)c2)NC(=O)c2cnn(C3CCNC3)n2)CC1 (stereo partly specified)	1.33	14 nM	0.2 nM	280000	0.2	56000 nM	253 µg/mL (≈ 494 µM)	93 nM	0.4%
N#CC1(NC(=O)[C@H](Cc2ccc(Cl)c(Cl)c2)NC(=O)c2cnn(C3CCC3)n2)CC1	–	7 nM	4 nM	14600	0.1	58200 nM	–	71 nM	–
